Source: PMC9071802 (RSC Advances, 2019)

Tests used:
[1] = test system: P. aeruginosa MH602 lasB reporter strain (PlasB: gfp(ASV)); experiment: Quorum sensing inhibition assay, GFP fluorescence of lasB reporter strain; type: cell-based, Pseudomonas aeruginosa; conditions: ± standard deviation, NA: no activity; for inhibition at 62.5 µM / inhibition at 125 µM / inhibition at 250 µM: Pseudomonas aeruginosa; for inhibition at 62.5 µM: read-out: Percentage inhibition of GFP fluorescence, 62.5 μM; for inhibition at 125 µM: read-out: Percentage inhibition of GFP fluorescence, 125 μM; for inhibition at 250 µM: read-out: Percentage inhibition of GFP fluorescence, 250 μM
How it was run: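 The reporter is a chromosomal lasB promoter–gfp(ASV) fusion responsive to 3-oxododecanoyl-HSL. Cultures were grown overnight in LB10, then diluted 1:100 in ABT with 0.25% tryptone and 0.13% yeast extract plus ampicillin 100 µg mL⁻¹ and gentamicin 20 µg mL⁻¹. Test compound in DMSO was tested at 62.5, 125 or 250 µM, with 1% DMSO controls. Cultures were incubated at 37 °C and shaken briefly before each read. Fluorescence (ex 485/em 535 nm) and OD600 were read every 30 min for 20 h, in triplicate per experiment.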

[2] = test system: Human Embryonic Kidney cell lines (HEK-293); experiment: Cytotoxicity MTT assay; type: cell-based; conditions: HEK-293, 25, 50 and 100 μM, 24 h
How it was run: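 HEK cells were grown in high-glucose DMEM with 10% FBS and 1% pen-strep at 37 °C and 5% CO₂. They were seeded at 10⁴ cells/well and left overnight. Test compound from DMSO stock was diluted in medium to 25, 50 and 100 µM and applied for 24 h, with a DMSO blank and a positive control. MTT in phenol-red-free DMEM was added for 3 h. Formazan was dissolved in DMSO and read at 570 and 650 nm. Viability was expressed as % of untreated control.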

[3] = test system: LasR, P. aeruginosa PAO-JP2; conditions: read-out: IC50, LasR activity; cited from earlier work
[4] = test system: LasR, P. aeruginosa PAO-JG21; conditions: read-out: IC50, LasR activity; cited from earlier work

Compound: O=C(Cn1cc(-c2ccc([N+](=O)[O-])cc2)nn1)Nc1nc2ccccc2[nH]1 [6p, N-(1H-Benzo[d]imidazol-2-yl)-2-(4-(4-nitrophenyl)-1H-1,2,3-triazol-1-yl)acetamide]
- inhibition at 62.5 µM [1]: 63.7 ± 7.51%
- inhibition at 125 µM [1]: 67.1 ± 5.45%
- inhibition at 250 µM [1]: 68.2 ± 3.87%
- Cytotoxicity [2]: low cytotoxicity

Compound: O=C(CCCc1cn(CC(=O)NC2CCCCC2)nn1)Nc1nc2ccccc2[nH]1 [11b, N-(1H-Benzo[d]imidazol-2-yl)-4-(1-(2-(cyclohexylamino)-2-oxoethyl)-1H-1,2,3-triazol-4-yl)butanamide]
- inhibition at 250 µM [1]: 12.9 ± 20.2%

Compound: O=C(Cn1cc(CCCC(=O)Nc2nc3ccccc3[nH]2)nn1)Nc1ccccn1 [11c, N-(1H-Benzo[d]imidazol-2-yl)-4-(1-(2-oxo-2-(pyridin-2-ylamino)ethyl)-1H-1,2,3-triazol-4-yl)butanamide]
- inhibition at 62.5 µM [1]: 3.69 ± 11.2%
- inhibition at 125 µM [1]: 15.7 ± 8.81%
- inhibition at 250 µM [1]: 19.4 ± 8.16%

Compound: O=C(CCCc1cn(-c2ccc([N+](=O)[O-])cc2)nn1)Nc1nc2ccccc2[nH]1 [11d, N-(1H-Benzo[d]imidazol-2-yl)-4-(1-(4-nitrophenyl)-1H-1,2,3-triazol-4-yl)butanamide]
- inhibition at 62.5 µM [1]: 21.2 ± 1.76%
- inhibition at 125 µM [1]: 21.4 ± 2.62%
- inhibition at 250 µM [1]: 39.4 ± 4.6%

Compound: Cc1cc2nc(NC(=O)CCCc3cn(CC(=O)NC4CCCC4)nn3)[nH]c2cc1C [12a, 4-(1-(2-(Cyclopentylamino)-2-oxoethyl)-1H-1,2,3-triazol-4-yl)-N-(5,6-dimethyl-1H-benzo[d]imidazol-2-yl)butanamide]
- inhibition at 62.5 µM [1]: 28.5 ± 7.69%
- inhibition at 125 µM [1]: 34.1 ± 12.6%
- inhibition at 250 µM [1]: 48.5 ± 5.25%

Compound: Cc1cc2nc(NC(=O)CCCc3cn(CC(=O)NC4CCCCC4)nn3)[nH]c2cc1C [12b, 4-(1-(2-(Cyclohexylamino)-2-oxoethyl)-1H-1,2,3-triazol-4-yl)-N-(5,6-dimethyl-1H-benzo[d]imidazol-2-yl)butanamide]
- inhibition at 62.5 µM [1]: 5.35 ± 10.2%
- inhibition at 125 µM [1]: 9.74 ± 20.7%
- inhibition at 250 µM [1]: 30.8 ± 26.4%

Compound: Cc1cc2nc(NC(=O)CCCc3cn(CC(=O)Nc4ccccn4)nn3)[nH]c2cc1C [12c, N-(5,6-Dimethyl-1H-benzo[d]imidazol-2-yl)-4-(1-(2-oxo-2-(pyridin-2-ylamino)ethyl)-1H-1,2,3-triazol-4-yl)butanamide]
- inhibition at 125 µM [1]: 7.07 ± 11.8%
- inhibition at 250 µM [1]: 48.3 ± 13.4%

Compound: O=C1C=C(Br)/C(=C/Br)O1 [Furanone 30, reference compound]
- Percentage inhibition of GFP fluorescence ([1]; 62.5 μM): 77.33 ± 2.00%
- Percentage inhibition of GFP fluorescence ([1]; 125 μM): 83.02 ± 3.15%
- Percentage inhibition of GFP fluorescence ([1]; 250 μM): 86.86 ± 1.18%

Compound: Cc1cc2nc(N)[nH]c2cc1C [II, 5,6-dimethyl-2-aminobenzimidazole]
- IC50 [3]: 2300 nM
- IC50 [4]: 1400 nM

Compound: N-(1H-Benzo[d]imidazol-2-yl)-2-(4-nonyl-1H-1,2,3-triazol-1-yl)acetamide [6e]
- Percentage inhibition of GFP fluorescence ([1]; 62.5 μM): 24.87 ± 6.69%
- Percentage inhibition of GFP fluorescence ([1]; 125 μM): 37.20 ± 6.71%
- Percentage inhibition of GFP fluorescence ([1]; 250 μM): 41.31 ± 7.90%
